Measured values taken from ChEMBL document CHEMBL1147694, “Synthesis and biological activity of conjugates between paclitaxel and the cell delivery vector penetratin” (Bioorg Med Chem Lett, 2006).

Assays:
[1] = tested on: A549; assay: Antiproliferative activity against human A549 cell line by MTT assay after 72 hrs; format: functional, cell-based
Outline: (§1)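 Human tumour cells, MCF7 (breast) and A549 (lung), were exposed to test compounds for 72 h, and growth was read by MTT assay. IC50 is the concentration giving 50% growth inhibition, taken as the mean of three independent experiments.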

[2] = Aqueous solubility of the compound; format: physicochemical
[3] = tested on: A549; assay: Antiproliferative activity against human A549 cell line by MTT assay after 1 hr; format: functional, cell-based; conditions: A549, 1 h
Outline: (§2)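 Cells were exposed to the conjugates for a short 1 h period, and viability was then quantified by MTT assay.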

[4] = Half life in tissue culture medium; format: ADME
Outline: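 Compounds were dissolved in DMEM with 10% foetal calf serum at 1 to 40 (concentration range) and incubated at 37 °C. Aliquots were withdrawn over time and analysed by RP-HPLC and mass spectrometry to give half-life. Analytical RP-HPLC used a MeCN gradient in water with 0.1% TFA over 20 min at 25 °C.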

[5] = tested on: MCF7; assay: Antiproliferative activity against human MCF7 cell line by MTT assay after 1 hr; format: functional, cell-based; conditions: MCF7, 1 h; outline: as §2
[6] = tested on: MCF7; assay: Antiproliferative activity against human MCF7 cell line by MTT assay after 72 hrs; format: functional, cell-based; outline: as §1
[7] = Homo sapiens, A549, 72 h, read-out: IC50
[8] = Homo sapiens, MCF7, 72 h, read-out: IC50

Row | Molecule | IC50 [1, 7] [µM] | solubility [2] [mg/mL] | IC50 [3] [µM] | half-life [4] [h] | IC50 [5] [µM] | IC50 [6, 8] [µM] | IC50 ([1]; a549) | IC50 ([6]; mcf7)
1 | CSCC[C@H](NC(=O)[C@H](CCCN=C(N)N)NC(=O)[C@H](CCCN=C(N)N)NC(=O)CC(N)CSC1CC(=O)N(CCC(=O)O[C@@H](C(=O)O[C@@H]2C(C)=CC3[C@@H](OC(C)=O)C(=O)[C@@]4(C)[C@H]([C@H](OC(=O)c5ccccc5)[C@@]2(O)C3(C)C)[C@]2(OC(C)=O)CO[C@@H]2C[C@@H]4O)[C@@H](NC(=O)c2ccccc2)c2ccccc2)C1=O)C(=O)N[C@@H](CCCCN)C(=O)N[C@@H](Cc1c[nH]c2ccccc12)C(=O)N[C@@H](CCCCN)C(=O)N[C@@H](CCCCN)C(N)=O (stereo partly specified) | < 0.015 | > 10 | 0.043 | > 8 | 0.325 | < 0.015 |  | 
2 | CC[C@H](C)[C@H](NC(=O)[C@H](CCCCN)NC(=O)[C@@H](NC(=O)[C@H](CCC(N)=O)NC(=O)[C@H](CCCN=C(N)N)NC(=O)CC(N)CSC1CC(=O)N(CCC(=O)O[C@@H](C(=O)O[C@@H]2C(C)=CC3[C@@H](OC(C)=O)C(=O)[C@@]4(C)[C@H]([C@H](OC(=O)c5ccccc5)[C@@]2(O)C3(C)C)[C@]2(OC(C)=O)CO[C@@H]2C[C@@H]4O)[C@@H](NC(=O)c2ccccc2)c2ccccc2)C1=O)[C@@H](C)CC)C(=O)N[C@@H](Cc1c[nH]c2ccccc12)C(=O)N[C@@H](Cc1ccccc1)C(=O)N[C@@H](CCC(N)=O)C(=O)N[C@@H](CC(N)=O)C(=O)N[C@@H](CCCN=C(N)N)C(=O)N[C@@H](CCCN=C(N)N)C(=O)N[C@@H](CCSC)C(=O)N[C@@H](CCCCN)C(=O)N[C@@H](Cc1c[nH]c2ccccc12)C(=O)N[C@@H](CCCCN)C(=O)N[C@@H](CCCCN)C(=O)O (stereo partly specified) | 0.27 |  |  |  |  |  |  | 
3 | CC[C@H](C)[C@H](NC(=O)[C@H](CCCCN)NC(=O)[C@@H](NC(=O)[C@H](CCC(N)=O)NC(=O)[C@H](CCCN=C(N)N)NC(=O)CC(N)CSC1CC(=O)N(CCC(=O)O[C@@H](C(=O)O[C@@H]2C(C)=CC3[C@@H](OC(C)=O)C(=O)[C@@]4(C)[C@H]([C@H](OC(=O)c5ccccc5)[C@@]2(O)C3(C)C)[C@]2(OC(C)=O)CO[C@@H]2C[C@@H]4O)[C@@H](NC(=O)c2ccccc2)c2ccccc2)C1=O)[C@@H](C)CC)C(=O)N[C@@H](Cc1c[nH]c2ccccc12)C(=O)N[C@@H](Cc1ccccc1)C(=O)N[C@@H](CCC(N)=O)C(=O)N[C@@H](CC(N)=O)C(=O)N[C@@H](CCCN=C(N)N)C(=O)N[C@@H](CCCN=C(N)N)C(=O)N[C@@H](CCSC)C(=O)N[C@@H](CCCCN)C(=O)N[C@@H](Cc1c[nH]c2ccccc12)C(=O)N[C@@H](CCCCN)C(=O)N[C@@H](CCCCN)C(N)=O (stereo partly specified) | < 0.015 |  | 0.618 | > 8 | 0.202 | < 0.017 |  | 
4 | CC(=O)O[C@H]1C(=O)[C@@]2(C)[C@H]([C@H](OC(=O)c3ccccc3)[C@]3(O)C[C@H](OC(=O)[C@H](O)[C@@H](NC(=O)c4ccccc4)c4ccccc4)C(C)=C1C3(C)C)[C@]1(OC(C)=O)CO[C@@H]1C[C@@H]2O [PACLITAXEL] | < 0.015 | < 0.01 | 0.028 |  | 0.043 | < 0.015 |  | 
5 | CC[C@H](C)[C@H](NC(=O)[C@H](CCCCN)NC(=O)[C@@H](NC(=O)[C@H](CCC(N)=O)NC(=O)[C@@H](N)CCCNC(=N)N)[C@@H](C)CC)C(=O)N[C@@H](Cc1c[nH]c2ccccc12)C(=O)N[C@@H](Cc1ccccc1)C(=O)N[C@@H](CCC(N)=O)C(=O)N[C@@H](CC(N)=O)C(=O)N[C@@H](CCCNC(=N)N)C(=O)N[C@@H](CCCNC(=N)N)C(=O)N[C@@H](CCSC)C(=O)N[C@@H](CCCCN)C(=O)N[C@@H](Cc1c[nH]c2ccccc12)C(=O)N[C@@H](CCCCN)C(=O)N[C@@H](CCCCN)C(N)=O [PENETRATIN] |  |  |  |  |  |  | Not Active | Not Active
6 | H-RRMKWKK-NH2 |  |  |  |  |  |  | Not Active | Not Active
